Measurements published in ChEMBL document CHEMBL5058577, “EUbOPEN Chemogenomics Library 2 (Multiplex)” (2022).

System: Fibroblast
Test: Multiplex assay against human fibroblast
Type: toxicity, cell-based
Summary of the method: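 Phenotypes for tubulin, mitochondrial mass and membrane permeability are expressed as per cents of healthy-nucleus cells. Cells were stained live at seeding with Hoechst33342, BioTracker Green Microtubule Cytoskeleton Dye, MitoTracker Red and Annexin V Alexa Fluor 680, then imaged after compound addition on a CQ1 microscope at 37°C and 5% CO2. Machine-learning gating in CellPathfinder separated Hoechst high-intensity objects from normal cells, divided normal cells by nuclear state (healthy, pyknosed, fragmented) and divided pyknosed cells into mitotic or apoptotic.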

[1] = 12 h, 1 µM, compound concentration 1 uM, replicate 1
[2] = 12 h, 1 µM, compound concentration 1 uM, replicate 2
[3] = 12 h, 10 µM, compound concentration 10 uM, replicate 1
[4] = 12 h, 10 µM, compound concentration 10 uM, replicate 2
[5] = 24 h, 1 µM, compound concentration 1 uM, replicate 1
[6] = 24 h, 1 µM, compound concentration 1 uM, replicate 2
[7] = 24 h, 10 µM, compound concentration 10 uM, replicate 1
[8] = 24 h, 10 µM, compound concentration 10 uM, replicate 2
[9] = 48 h, 1 µM, compound concentration 1 uM, replicate 1
[10] = 48 h, 1 µM, compound concentration 1 uM, replicate 2
[11] = 48 h, 10 µM, compound concentration 10 uM, replicate 1
[12] = 48 h, 10 µM, compound concentration 10 uM, replicate 2

## N#Cc1c(N)nc(SCc2csc(-c3ccc(Cl)cc3)n2)c(C#N)c1-c1ccc(OCCO)cc1 [CAPADENOSON]
[1]
  Population Apoptotic (%): 43%
  Population Fragmented Nuclei (%): 8%
  Population Healthy Nuclei (%): 80%
  Population Hoechst High Intensity Objects (%): 2%
  Population Membrane Permeable-Phenotype (%): 0%
  Population Mitochondria Different-Phenotype (%): 10%
  Population Mitotic Cells (%): 56%
  Population Normal (%): 97%
  Population Pyknosed Nuclei (%): 11%
  Population Tubulin-Different-Phenotype (%): 38%
  Total Cell Count: 139
[2]
  Population Apoptotic (%): 27%
  Population Fragmented Nuclei (%): 30%
  Population Healthy Nuclei (%): 43%
  Population Hoechst High Intensity Objects (%): 1%
  Population Membrane Permeable-Phenotype (%): 5%
  Population Mitochondria Different-Phenotype (%): 11%
  Population Mitotic Cells (%): 72%
  Population Normal (%): 98%
  Population Pyknosed Nuclei (%): 25%
  Population Tubulin-Different-Phenotype (%): 55%
  Total Cell Count: 157
[3]
  Population Apoptotic (%): 31%
  Population Fragmented Nuclei (%): 23%
  Population Healthy Nuclei (%): 50%
  Population Hoechst High Intensity Objects (%): 1%
  Population Membrane Permeable-Phenotype (%): 0%
  Population Mitochondria Different-Phenotype (%): 10%
  Population Mitotic Cells (%): 68%
  Population Normal (%): 98%
  Population Pyknosed Nuclei (%): 25%
  Population Tubulin-Different-Phenotype (%): 80%
  Total Cell Count: 172
[4]
  Population Apoptotic (%): 41%
  Population Fragmented Nuclei (%): 41%
  Population Healthy Nuclei (%): 29%
  Population Hoechst High Intensity Objects (%): 8%
  Population Membrane Permeable-Phenotype (%): 20%
  Population Mitochondria Different-Phenotype (%): 14%
  Population Mitotic Cells (%): 58%
  Population Normal (%): 91%
  Population Pyknosed Nuclei (%): 29%
  Population Tubulin-Different-Phenotype (%): 97%
  Total Cell Count: 128
[5]
  Population Apoptotic (%): 72%
  Population Fragmented Nuclei (%): 11%
  Population Healthy Nuclei (%): 80%
  Population Hoechst High Intensity Objects (%): 1%
  Population Membrane Permeable-Phenotype (%): 0%
  Population Mitochondria Different-Phenotype (%): 5%
  Population Mitotic Cells (%): 27%
  Population Normal (%): 98%
  Population Pyknosed Nuclei (%): 8%
  Population Tubulin-Different-Phenotype (%): 34%
  Total Cell Count: 139
[6]
  Population Apoptotic (%): 48%
  Population Fragmented Nuclei (%): 35%
  Population Healthy Nuclei (%): 44%
  Population Hoechst High Intensity Objects (%): 4%
  Population Membrane Permeable-Phenotype (%): 6%
  Population Mitochondria Different-Phenotype (%): 20%
  Population Mitotic Cells (%): 51%
  Population Normal (%): 95%
  Population Pyknosed Nuclei (%): 20%
  Population Tubulin-Different-Phenotype (%): 71%
  Total Cell Count: 148
[7]
  Population Apoptotic (%): 38%
  Population Fragmented Nuclei (%): 26%
  Population Healthy Nuclei (%): 52%
  Population Hoechst High Intensity Objects (%): 2%
  Population Membrane Permeable-Phenotype (%): 0%
  Population Mitochondria Different-Phenotype (%): 26%
  Population Mitotic Cells (%): 61%
  Population Normal (%): 97%
  Population Pyknosed Nuclei (%): 20%
  Population Tubulin-Different-Phenotype (%): 67%
  Total Cell Count: 179
[8]
  Population Apoptotic (%): 41%
  Population Fragmented Nuclei (%): 43%
  Population Healthy Nuclei (%): 28%
  Population Hoechst High Intensity Objects (%): 6%
  Population Membrane Permeable-Phenotype (%): 17%
  Population Mitochondria Different-Phenotype (%): 25%
  Population Mitotic Cells (%): 58%
  Population Normal (%): 93%
  Population Pyknosed Nuclei (%): 27%
  Population Tubulin-Different-Phenotype (%): 94%
  Total Cell Count: 131
[9]
  Population Apoptotic (%): 88%
  Population Fragmented Nuclei (%): 16%
  Population Healthy Nuclei (%): 77%
  Population Hoechst High Intensity Objects (%): 2%
  Population Membrane Permeable-Phenotype (%): 0%
  Population Mitochondria Different-Phenotype (%): 7%
  Population Mitotic Cells (%): 11%
  Population Normal (%): 97%
  Population Pyknosed Nuclei (%): 6%
  Population Tubulin-Different-Phenotype (%): 37%
  Total Cell Count: 147
[10]
  Population Apoptotic (%): 69%
  Population Fragmented Nuclei (%): 38%
  Population Healthy Nuclei (%): 43%
  Population Membrane Permeable-Phenotype (%): 6%
  Population Mitochondria Different-Phenotype (%): 12%
  Population Mitotic Cells (%): 30%
  Population Pyknosed Nuclei (%): 17%
  Population Tubulin-Different-Phenotype (%): 60%
  Total Cell Count: 151
[11]
  Population Apoptotic (%): 81%
  Population Fragmented Nuclei (%): 32%
  Population Healthy Nuclei (%): 53%
  Population Hoechst High Intensity Objects (%): 2%
  Population Membrane Permeable-Phenotype (%): 0%
  Population Mitochondria Different-Phenotype (%): 32%
  Population Mitotic Cells (%): 18%
  Population Normal (%): 97%
  Population Pyknosed Nuclei (%): 14%
  Population Tubulin-Different-Phenotype (%): 78%
  Total Cell Count: 187
[12]
  Population Apoptotic (%): 36%
  Population Fragmented Nuclei (%): 57%
  Population Healthy Nuclei (%): 29%
  Population Hoechst High Intensity Objects (%): 0%
  Population Membrane Permeable-Phenotype (%): 11%
  Population Mitochondria Different-Phenotype (%): 30%
  Population Mitotic Cells (%): 63%
  Population Normal (%): 100%
  Population Pyknosed Nuclei (%): 13%
  Population Tubulin-Different-Phenotype (%): 95%
  Total Cell Count: 142
